From PMC7511286 (European Journal of Drug Metabolism and Pharmacokinetics, 2020)
“Also recorded” adds a separate entry of the source. Marks after values point to notes of the source that are not given here.

Key:
[1] = MAD study: multiple ascending oral dose pharmacokinetics; format: in vivo, human
Summary of the method: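 Healthy males took oral tablets once daily for 14 days after an overnight fast of at least 8 h, continued 1 h on profile days. Plasma was sampled 0.5–24 h after the day 0 dose, as troughs, and 0.5–72 h after the day 13 dose. LC-MS/MS used ESI−, LLOQ 0.1 μg/ml. AUC was by linear-log trapezoid. CL/F = dose/AUC0–24; RAAUC = AUC0–24 (day 13–14)/AUC0–24 (day 0–1).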

[2] = SAD study: single ascending oral dose pharmacokinetics; format: in vivo, human; details: for CL/F: geometric mean (geometric %CV)
Summary of the method: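 Healthy males (n = 6 per group) took oral tablets either fasted (10 h overnight fast, continued 4 h) or 30 min after starting a standardized breakfast. Periods were separated by at least 14 days of washout. Plasma was sampled pre-dose to 168 h; urine was collected 24 h pre-dose and 24 h post-dose. LC-MS/MS used ESI−, LLOQ 0.1 μg/ml. CL/F = dose/AUC0–∞; Vz/F = CL/F/λz; values are geometric means.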

[3] = Day 13, 30 mg once daily, n = 12, geometric mean (geometric %CV)
[4] = Day 13, 40 mg once daily, n = 12, geometric mean (geometric %CV)
[5] = Day 13, 50 mg once daily not pre-dosed, n = 8, geometric mean (geometric %CV)
[6] = Day 13, 50 mg once daily pre-dosed, n = 8, geometric mean (geometric %CV)
[7] = Day 13–14 / Day 0–1, 30 mg once daily, n = 12, geometric mean (geometric %CV)
[8] = single oral 10 mg, fed vs fasted

SMILES: COc1cccc(-c2ccc(NC(=O)C3=C(C(=O)O)CCC3)c(F)c2)c1 [IMU-838, vidofludimus calcium]
- Cmax ([1]; Day 0, 30 mg, n = 12, geometric mean (geometric %CV)): 3.979 (39.5) μg/ml
- Cmax ([1]; Day 0, 40 mg, n = 12, geometric mean (geometric %CV)): 5.805 (32.3) μg/ml
- Cmax ([1]; Day 0, 50 mg not pre-dosed, n = 8, geometric mean (geometric %CV)): 5.016 (51.1) μg/ml
- AUC0–t [1, 3]: 188.554 (30.3) μg·h/ml
- CL/F [1, 3]: 4.985 (25.0) ml/min
- Cmax [1, 3]: 6.543 (25.8) μg/ml
- AUC0–t [1, 4]: 284.959 (25.3) μg·h/ml
- CL/F [1, 4]: 4.201 (22.6) ml/min
- Cmax [1, 4]: 10.911 (20.2) μg/ml
- CL/F ([1]; Day 13, 50 mg once daily all, n = 16, geometric mean (geometric %CV)): 5.008 (20.9) ml/min
- AUC0–t [1, 5]: 310.301 (32.7) μg·h/ml
- CL/F [1, 5]: 4.982 (27.3) ml/min
- Cmax [1, 5]: 10.841 (21.5) μg/ml
- AUC0–t [1, 6]: 304.154 (16.1) μg·h/ml
- CL/F [1, 6]: 5.034 (14.1) ml/min
- Cmax [1, 6]: 10.725 (20.1) μg/ml
- RAAUC (accumulation ratio for AUC0–24) [1, 7]: 1.958 (24.4)
- RACmax (accumulation ratio for Cmax) [1, 7]: 1.644 (37.6)
- RAAUC (accumulation ratio for AUC0–24) ([1]; Day 13–14 / Day 0–1, 40 mg once daily, n = 9, geometric mean, geometric %CV 23.1): 2.077^e (23.1)
- RACmax (accumulation ratio for Cmax) ([1]; Day 13–14 / Day 0–1, 40 mg once daily, n = 12, geometric mean (geometric %CV)): 1.880 (30.1)
- AUC(0-t) ([1]; male, human, plasma, oral, 30 mg, AUC0–24, Day 0, 30 mg, n = 12, geometric mean (geometric %CV)): 51200 ng·h/mL
- AUC(0-t) ([1]; male, human, plasma, oral, 30 mg, AUC0–t, geometric mean, Day 0, 30 mg): 51100 ng·h/mL
- Cmax ([1]; male, human, plasma, oral, 30 mg, Cmax, Day 0, 30 mg, n = 12, geometric mean (geometric %CV)): 3980 ng/mL
- Tmax ([1]; male, human, plasma, oral, 30 mg, tmax, Day 0, 30 mg, n = 12, median (minimum–maximum)): 3 h
- AUC(0-t) ([1]; male, human, plasma, oral, 40 mg, AUC0–t, geometric mean, Day 0, 40 mg): 71700 ng·h/mL
- Cmax ([1]; male, human, plasma, oral, 40 mg, Cmax, Day 0, 40 mg, n = 12, geometric mean (geometric %CV)): 5810 ng/mL
- Tmax ([1]; male, human, plasma, oral, 40 mg, tmax, Day 0, 40 mg, n = 12, median (minimum–maximum)): 3 h
- AUC(0-t) ([1]; male, human, plasma, oral, 50 mg, AUC0–24, Day 0, 50 mg not pre-dosed, n = 8, geometric mean (geometric %CV)): 67100 ng·h/mL
- AUC(0-t) ([1]; male, human, plasma, oral, 50 mg, AUC0–t, geometric mean, Day 0, 50 mg not pre-dosed): 66700 ng·h/mL
- Cmax ([1]; male, human, plasma, oral, 50 mg, Cmax, Day 0, 50 mg all, n = 16, geometric mean (geometric %CV)): 6040 ng/mL
- Cmax ([1]; male, human, plasma, oral, 50 mg, Cmax, Day 0, 50 mg not pre-dosed, n = 8, geometric mean (geometric %CV)): 5020 ng/mL
- Cmax ([1]; male, human, plasma, oral, 50 mg, Cmax, Day 0, 50 mg pre-dosed, n = 8, geometric mean (geometric %CV)): 7260 ng/mL
- Tmax ([1]; male, human, plasma, oral, 50 mg, tmax, Day 0, 50 mg all, n = 16, median (minimum–maximum)): 2 h
- Tmax ([1]; male, human, plasma, oral, 50 mg, tmax, Day 0, 50 mg not pre-dosed, n = 8, median (minimum–maximum)): 3 h
- Tmax ([1]; male, human, plasma, oral, 50 mg, tmax, Day 0, 50 mg pre-dosed, n = 8, median (minimum–maximum)): 2 h
- Tmax ([1]; male, human, plasma, oral, median tmax, range over groups, Day 0): 2 to 3 h
- accumulation factor for multiple daily dosing ([1]; multiple once-daily dosing): approximately 2
- dose dependence of plasma pharmacokinetics ([1]; repeated oral 30 to 50 mg, fasted): dose-proportional
- accumulation ratio regarding exposure expected following multiple daily dosing ([2]; based on single-dose pharmacokinetics): ~2
- urine samples with concentration below the LLOQ ([2]; single oral 10 mg): all samples
- effect of food on pharmacokinetics ([2]; single oral 10 mg, fasted vs fed): Food did not impact the pharmacokinetics; also recorded: no detrimental effect of food intake
- CL/F ([2]; single oral 10 mg, fasted, n = 6): 4.064 (15.9) ml/min
- blood exposure higher after fed administration compared with fasted [2, 8]: about 32%
- geometric mean Cmax higher after fed compared with fasted [2, 8]: about 23%
- CL/F ([2]; single oral 10 mg, fed, n = 6): 3.090 (25.5) ml/min
- urine samples with concentration below the LLOQ ([2]; single oral 20 mg): four of six samples
- CL/F ([2]; single oral 20 mg, fasted, n = 6): 4.218 (17.2) ml/min
- CL/F ([2]; single oral 30 mg, fasted, n = 6): 3.633 (29.3) ml/min
- CL/F ([2]; single oral 40 mg, fasted, n = 5): 3.480 (21) ml/min
- dose dependence of plasma pharmacokinetics ([2]; single oral 10 to 40 mg, fasted): dose-linear
- fraction of administered dose excreted in urine during single 24 h period ([2]; single oral 30 and 40 mg): more than 1%
